From PubChem
TRPC6 inh – blocks the mouse TRPC6 cation channel. B-score at 10 µM. HEK293-TRPC6, membrane potential dye, ACh-evoked depolarization; stronger effect = lower value. actives 1.1% (n = 310,000). Q61143;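 active means B-score under library mean minus 3 SD, initial fluorescence not abnormally high, positive integrated signal ratio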;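 further: B-score derived from integrated fluorescence ratio over the kinetic read; more negative B-score means stronger inhibition of depolarization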
DNA FID counter – fluorescent intercalator displacement, NS3 helicase counter-screen; DNA fluorescent intercalator displacement, fluorescence; inhibition, % at 7.9 µM; actives 0.17% (n = 290,000); in the data active means inhibition above about 37%;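 further: 0% = vehicle and 100% = reference compound; higher means more ethidium bromide displaced from hairpin DNA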
TRPC4 block – blocks the mouse TRPC4 cation channel. HEK293 TRPC4beta/mu-opioid, DAMGO-evoked Fluo4 calcium flux; stronger effect = lower value. B-score at 10 µM. actives 0.39% (n = 300,000);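 active means B-score over 3 SD under the library average, no early fluorescence shift, positive overall ratio signal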
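Assay system: HEK293 cells with stable TRPC4beta plus mu-opioid receptor expression; Probe or stimulus: DAMGO in two steps, submaximal then maximal; Dosing: single-point compound dosing; Measured by: Fluo4 calcium-dye fluorescence, kinetic read; Read-out basis: B score from integrated Fluo4 fluorescence ratio.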
TRPC4 potent – allosterically enhances the mouse TRPC4 cation channel; HEK293 TRPC4beta/mu-opioid, DAMGO EC20, Fluo-4 Ca2+ flux; stronger effect = higher value; AID 2227; actives 0.42% (n = 310,000); B-score at 10 µM;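 active means B-score of calcium response area above 5 SD of library B-scores, with initial fluorescence ratio within 5 SD of library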;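 further: B-score of integrated fluorescence ratio over time as area under calcium response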
TRPC6 act – mouse TRPC6 channel activation. B-score at 10 µM. Q61143. actives 0.13% (n = 310,000). HEK293-TRPC6 membrane potential dye fluorescence; stronger effect = higher value;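 active means B-score of the integrated fluorescence ratio above library mean plus 3 SD, and starting fluorescence ratio within library mean plus 5 SD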;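 further: higher score means more depolarization so channel activation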
TRPC4 act – TRPC4 (mouse) channel activation. HEK293 TRPC4beta/mu-opioid, Fluo4 calcium fluorescence; stronger effect = higher value. AID 2237. B-score at 10 µM. Q9QUQ5. actives 0.49% (n = 310,000);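 active means B-score above 5 SD of library B-scores, and initial fluorescence ratio not above library mean plus 5 SD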;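 further: positive B-score marks a calcium rise read as TRPC4 activation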
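Incubation: 45 min room-temperature Fluo4 loading, 110 s read / System: HEK293 cells stably co-expressing mouse TRPC4beta and mu-opioid receptor / Signal: Fluo4 fluorescence, kinetic / Control set: buffer (low) and maximal DAMGO (high) / Measure: integrated baseline-normalised fluorescence ratio, converted to per-well B score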
TRPC4 spec 2 – second selectivity test of TRPC6 inhibitors: effect on mouse TRPC4; HEK293 TRPC4/MOR, membrane potential dye fluorescence; channel activated by saturating DAMGO dose; shares compounds with TRPC6 inh; inhibition, % at 10 µM; actives 42% (n = 920);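 active means compounds whose fluorescence signal differed from control wells by over 3 SD, either direction, in both duplicate plates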
TRPC4 spec – mouse TRPC4 off-target activity of TRPC6 inhibitors; AID 2777; activity change, negative = inhibition, % at 10 µM; actives 61% (n = 920); shares compounds with TRPC6 inh; HEK293 TRPC4/mu-opioid, membrane potential fluorescence;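 active means rise or fall in signal beyond 3 SD of buffer-only wells in both replicate plates, either sign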;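 further: integrated kinetic ratio of fluorescence range over baseline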
HEK293 MPD ctr 2-1 – second check of TRPC6 inhibitor effects in parental HEK293 cells; shares compounds with TRPC6 inh; parental HEK293 membrane potential dye fluorescence; maximal acetylcholine challenge after compound addition; signal change vs control, % at 10 µM; actives 31% (n = 920);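 active means membrane potential signal moving either way by over 3 SD of the maximum-effect control, in both duplicate plates, meaning non-specific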
HEK293 MPD ctr-1 – counter-screen for TRPC6 inhibitors: effect in parental HEK293 cells; actives 60% (n = 920); parental HEK293 membrane potential dye fluorescence; shares compounds with TRPC6 inh; membrane potential signal change, % at 10 µM;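 active means membrane potential signal shifting up or down by more than 3 SD of buffer-only wells, on both duplicate plates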
HEK293 MPD ctr-2 – counter-screen for TRPC6 modulators: effect in parental HEK293 cells. membrane potential signal change, % at 10 µM. membrane potential dye fluorescence. actives 51% (n = 2,400). shares compounds with TRPC6 inh;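 active means membrane potential signal moves up or down beyond 5 SD from buffer-only wells, on both duplicate plates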
HEK293 MPD ctr 2-2 – second check of TRPC6 modulator effects in parental HEK293 cells; shares compounds with TRPC6 inh; membrane potential dye fluorescence; after compound, maximal acetylcholine stimulation; inhibition, % at 10 µM; actives 14% (n = 2,400);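 active means membrane potential signal drops by more than 5 SD from the mean control signal, in both duplicate plates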;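 further: plate controls were acetylcholine ECmax control wells for no effect and buffer only wells for full effect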
TRPC4/MOR mod – tests whether TRPC6 modulators also affect mouse TRPC4 | shares compounds with TRPC6 inh | percent change from control (negative = decrease, positive = increase), % at 10 µM | HEK293 TRPC4/mu-opioid, membrane potential fluorescence | actives 69% (n = 2,400);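 active means membrane potential signal moved up or down beyond 5 SD of buffer control wells, in both duplicate plates, actives on both sides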;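 further: plate controls were assay buffer wells for no effect and DAMGO maximal-effect wells for full effect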
TRPC4/MOR inh 2 – mouse TRPC4 off-target activity of TRPC6 modulators, second screen. shares compounds with TRPC6 inh. HEK293 TRPC4/mu-opioid, membrane potential dye fluorescence; stimulated with maximal-effect DAMGO. inhibition, % at 10 µM. actives 55% (n = 2,400);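 active means drop in membrane potential signal beyond 5 SD of the control wells in both duplicate plates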;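 further: TRPC4 counter screen for TRPC6 hits run under conditions tuned for TRPC6 not TRPC4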
TRPC6 block conf – mouse TRPC6 inhibitor confirmation; shares compounds with TRPC6 inh; HEK293-TRPC6, membrane potential dye, ACh-evoked depolarization; inhibition, % at 10 µM; actives 43% (n = 3,300); AID 488960;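 active means fluorescence ratio falls more than 5 SD below the full-stimulation control mean, in both duplicate runs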;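 further: integrated fluorescence ratio of peak minus minimum over baseline after agonist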
TRPC6 act conf – mouse TRPC6 activator confirmation; shares compounds with TRPC6 inh; HEK293-TRPC6 membrane potential dye fluorescence, FDSS; activation, % at 10 µM; actives 11% (n = 2,800);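 active means ratio signal rise beyond 5 SD above unstimulated control wells' mean, seen in both duplicate runs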;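 further: plate controls were buffer EC0 wells for no effect and acetylcholine ECmax response for full effect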
Numbers without * were called inactive; i = inactive; . = no result given. Shown are actives, neighbours in structure and some others; about 2.3% of the full set was active somewhere.

SMILES	TRPC6 inh	DNA FID counter	TRPC4 block	TRPC4 potent	TRPC6 act	TRPC4 act	HEK293 MPD ctr-2	HEK293 MPD ctr 2-2	TRPC4/MOR mod	TRPC4/MOR inh 2	TRPC6 block conf	TRPC6 act conf	others
CCOC(=O)N1CCN(C(=O)CN2C(=O)COc3ccc(C(C)(C)C)cc32)CC1	-6.29*	-29.6	i	i	i	i	94.5%*	i	17.5%*	i	54.5%*	.
CC1CCCCC12NC(=O)N(CC(=O)OCC(=O)c1ccc(OC(F)F)cc1OC(F)F)C2=O (configuration not stated)	i	-30.7	i	i	i	i	.	.	.	.	.	.
Nc1nc(Nc2cccc(F)c2)nc2ccccc12	-13*	12.7	i	i	i	i	.	.	.	.	90.2%*	i	TRPC4 spec 2=22.5%*;TRPC4 spec=-33.0%*;HEK293 MPD ctr 2-1=-37.0%*;HEK293 MPD ctr-1=-493.0%*
COc1ccc(OC)c2c(C)cc(N3CCN(C(=O)c4ccc(F)cc4)CC3)nc12	-5.65*	-33.2	i	i	i	i	-243.5%*	i	-44.5%*	42.0%*	i	i
Cc1[nH]n(-c2ccc(Br)cc2)c(=O)c1C=Nc1ccc(S(=O)(=O)Nc2nccs2)cc1	-5.79*	1.9	i	i	i	i	i	i	-39.0%*	39.5%*	i	i
Cc1ccc(C)c(OC(=O)c2cccnc2Cl)c1C	-6.17*	-22.8	i	i	i	i	i	i	i	i	i	i
C=CCNC(=O)/C(C#N)=C/c1ccc2c(c1)OCCO2	i	1.0	i	i	i	i	.	.	.	.	.	.
CCCCCC(=O)Nc1cc(N(C)C)nc2ccccc12	-5.41*	16.0	i	i	i	i	i	i	-10.5%*	47.5%*	i	i
CCc1cccc(OCC(O)Cn2c(N3CCCCC3)nc3c2c(=O)[nH]c(=O)n3C)c1 (configuration not stated)	i	-35.0	i	i	i	i	.	.	.	.	.	.
CN(C(=O)COC(=O)CCC(=O)c1ccc(Cl)cc1)c1c(N)n(Cc2ccccc2)c(=O)[nH]c1=O	i	.	i	i	i	i	.	.	.	.	.	.
O=C(Nc1ccccc1)c1ccccc1Oc1ccc(C(F)(F)F)cc1[N+](=O)[O-]	i	-15.1	i	i	i	i	.	.	.	.	.	.
CCCC(=O)NC(c1ccc(C(C)C)cc1)c1ccc2cccnc2c1O (configuration not stated)	-6.4*	-38.2	i	i	i	i	i	i	i	i	i	i
